Assay results from ChEMBL document CHEMBL1155413, “Synthesis and evaluation of a library of 2,5-bisdiamino-benzoquinone derivatives as probes to modulate protein-protein interactions in prions” (Bioorg Med Chem Lett, 2010).

What was measured:
Format in all cases: cell-based
[1] = Cytotoxicity against mouse ScGT1 cells at 1 uM after 5 days by calcein-AM staining; conditions: scgt1, 120 h
Outline: (§1)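 ScGT1 cells in DMEM + 10% FBS, plated at 25000 cells per well. Compounds dissolved in 100% DMSO and diluted in PBS, then added at 1 nM–10 μM for 5 days at 37 °C, 5% CO₂. Viability read by Calcein-AM fluorescence on a plate reader as percent viable cells vs untreated control; LC₅₀ taken as the 50% lethal concentration.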

ScGT1 = assay: Antiprion activity against scrapie prion protein replication in mouse ScGT1 cells assessed as inhibition of formation of PrPSc from PrPc after 5 days by western-blot analysis; parameters: concentration or dose not given beside the values; conditions: dose or concentration not given here
Outline: (§2)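 ScGT1 cells in DMEM + 10% FBS, split 1:10 into Petri dishes and grown 2 days at 37 °C, 5% CO₂. Compounds added at non-toxic concentrations from 0.1 nM upward and left 5 days. Proteins then extracted, quantified, digested with proteinase K and Western-blotted. Densitometry of PK-resistant PrP gives percent remaining vs untreated cells; EC₅₀ taken as the concentration for half-maximal inhibition.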

[2] = Antiprion activity against scrapie prion protein replication in mouse ScGT1 cells assessed as inhibition of formation of PrPSc from PrPc […] after 5 days by western-blot analysis; conditions: ScGT1, 120 h; outline: as §2
[3] = Cytotoxicity against mouse ScGT1 cells at after 5 days by calcein-AM staining; conditions: read-out: LC50; outline: as §1

| SMILES | Activity [1] | inhibition (ScGT1) | EC50 [2] | CC50 at 120 h [3] |
| --- | --- | --- | --- | --- |
| COC(=O)[C@H](C)NC1=C(Br)C(=O)C(N[C@@H](CCCCNC(=O)OC(C)(C)C)C(=O)OC)=C(Br)C1=O | 52.3% | – | – | – |
| COC(=O)[C@H](C)NC1=C(Cl)C(=O)C(N[C@@H](Cc2ccccc2)C(=O)OC)=C(Cl)C1=O | 68.4% | 73.2% | 0.87 µM | 2.4 µM |
| CC[C@H](C)[C@@H](NC1=C(Cl)C(=O)C(N[C@@H](C)C(=O)OC)=C(Cl)C1=O)C(=O)OC | 88.2% | 6.6% | – | – |
| COC(=O)[C@H](C)NC1=C(Br)C(=O)C(N[C@@H](Cc2ccccc2)C(=O)OC)=C(Br)C1=O | 80.2% | 18.1% | 3.6 µM | – |
| COC(=O)[C@H](C)NC1=C(Cl)C(=O)C(N[C@@H](CCCCNC(=O)OC(C)(C)C)C(=O)OC)=C(Cl)C1=O | 40.7% | – | – | – |
| COC(=O)[C@H](C)NC1=C(Cl)C(=O)C(N[C@@H](Cc2c[nH]c3ccccc23)C(=O)OC)=C(Cl)C1=O | 96% | 0.25% | 7.7 µM | – |
| COC(=O)[C@H](C)NC1=C(Cl)C(=O)C(N[C@@H](CCSC)C(=O)OC)=C(Cl)C1=O | 95.5% | 4.8% | – | – |
| COC(=O)[C@H](C)NC1=C(Br)C(=O)C(N[C@@H](CCCNC(=N)N[N+](=O)[O-])C(=O)OC)=C(Br)C1=O | 74.1% | 0.31% | – | – |
| CC[C@H](C)[C@@H](NC1=C(Br)C(=O)C(N[C@@H](C)C(=O)OC)=C(Br)C1=O)C(=O)OC | 91.3% | 28.1% | – | – |
| COC(=O)[C@H](C)NC1=C(Br)C(=O)C(N[C@@H](CCSC)C(=O)OC)=C(Br)C1=O | 96.1% | 11.4% | – | – |
| COC(=O)[C@H](C)NC1=C(Cl)C(=O)C(N[C@@H](CCCNC(=N)N[N+](=O)[O-])C(=O)OC)=C(Cl)C1=O | 81.4% | 0.23% | – | – |
| COC(=O)[C@H](C)NC1=C(Br)C(=O)C(N[C@@H](C)C(=O)OC)=C(Br)C1=O | 91.2% | 0.29% | – | – |
| COC(=O)[C@H](C)NC1=C(Cl)C(=O)C(N[C@@H](C)C(=O)OC)=C(Cl)C1=O | 71.6% | 0.36% | – | – |
| COC(=O)[C@H](C)NC1=C(Br)C(=O)C(N[C@@H](Cc2c[nH]c3ccccc23)C(=O)OC)=C(Br)C1=O | 65.9% | 0.43% | – | – |
